From ChEMBL document CHEMBL1131051, “Novel combretastatin analogues effective against murine solid tumors: design and structure-activity relationships” (J Med Chem, 1998)

Key:
Colon 26 [1] = experiment: Growth inhibition of colon 26 adenocarcinoma cells by 50 %.; assay type: functional, cell-based; conditions: Mus musculus
Outline: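 Murine Colon 26 adenocarcinoma cells were kept in RPMI-1640 with 10% FBS. Cells were seeded at 1×10^5 cells/ml in 96-well plates and held 24 h at 37 °C in CO2. They were then exposed to a range of compound concentrations for 48 h, and viable cells were counted by MTT dye reduction. IC50 is the mean of three independent assays.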

Tubulin = Tubulin (Bos taurus, UniProt Q6B856+Q862L2+Q862F3); experiment: Inhibitory activity against tubulin polymerization; assay type: protein assay
Outline: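 Tubulin polymerization was started with GTP. It was followed turbidimetrically at 350 nm at 37 °C, and extent was read after 20 min incubation. IC50 was determined graphically, averaging three independent assays.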

MC-38 [2] = experiment: Antitumor activity at dose 10 mg/kg in Murine colon38 cells; assay type: functional, Mus musculus
Outline: (§1)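 Tumor fragments (5 mg) implanted sc on day 0: Colon 26 into CD2F1 mice, Colon 38 or 3LL into BD2F1 mice, HCT-15 into ICR nu/nu mice. Dosing iv on days 7, 11 and 15. On day 21, two caliper diameters were measured; tumor weight = length × width²/2. IR (%) = (1 − T/C) × 100, from mean treated versus control tumor weights.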

Colon 26 [3] = experiment: Antitumor activity at dose 10 mg/kg in murine colon26 cells; assay type: functional, Mus musculus; outline: as §1
HCT-15 [4] = experiment: Antitumor activity at dose 10 mg/kg in HCT-15 cells; assay type: functional, Mus musculus; outline: as §1
[5] = test system: Lewis lung carcinoma cell line; experiment: Antitumor activity at dose 40 mg/kg in Lewis lung carcinoma cells (3LL) cells; assay type: functional, Mus musculus; outline: as §1
Colon 26 [6] = experiment: (§2) Antitumor activity at dose 40 mg/kg in colon26 cells; assay type: functional, Mus musculus; outline: as §1
Colon 26 [7] = experiment: Antitumor activity at dose 5 mg/kg in murine colon26 cells; assay type: functional, Mus musculus
MC-38 [8] = experiment: Antitumor activity at dose 10 mg/kg in colon38 cells; assay type: functional, Mus musculus; outline: as §1
[9] = as §2; assay type: functional, Mus musculus; outline: as §1
HCT-15 [10] = experiment: Antitumor activity at dose 40 mg/kg in HCT-15 cells; assay type: functional, Mus musculus; outline: as §1
Colon 26 [11] = experiment: Antitumor activity at dose 160 mg/kg in murine colon26 cells; assay type: functional, Mus musculus

Row | Structure (SMILES) | IC50 (Tubulin) | IC50 (Colon 26 [1]) | other results
1 | COc1ccc(/C=C(/C#N)c2cc(OC)c(OC)c(OC)c2)cc1 | 6000 nM | 18 nM | –
2 | COc1ccc(/C=C(/C#N)c2cc(OC)c(OC)c(OC)c2)cc1N.Cl | – | – | IR (MC-38 [2]): 75%; IR (Colon 26 [3]): 77%; IR (HCT-15 [4]): 28%; IR [5]: 59%
3 | COc1cc(/C=C\c2ccc(C)c(N)c2)cc(OC)c1OC.Cl | – | – | IR (Colon 26 [6]): 62%
4 | COc1cc(/C(C#N)=C\c2ccc(C)c(N)c2)cc(OC)c1OC.Cl | – | – | IR (Colon 26 [7]): 11%
5 | COc1ccc(/C=C\c2cc(OC)c(OC)c(OC)c2)cc1N.Cl | – | – | IR (MC-38 [8]): 72%; IR [9]: 62%; IR (Colon 26 [6]): 69%; IR (HCT-15 [10]): 53%; IR [5]: 65%
6 | COc1ccc(/C(C#N)=C\c2cc(OC)c(OC)c(OC)c2)cc1N | 5000 nM | 235 nM | –
7 | COc1ccc(/C=C(\C#N)c2cc(OC)c(OC)c(OC)c2)cc1[N+](=O)[O-] | > 20000 nM | > 3000 nM | –
8 | COc1ccc(/C(=C\c2cc(OC)c(OC)c(OC)c2)C(N)=O)cc1N | – | 223 nM | –
9 | COc1cc(/C(C#N)=C\c2ccc(Cl)c(N)c2)cc(OC)c1OC.Cl | – | – | IR (Colon 26 [7]): -23%
10 | COc1ccc(/C=C(/C#N)c2cc(OC)c(OC)c(OC)c2)cc1N | 10000 nM | 5.9 nM | –
11 | COc1ccc(/C=C(/C#N)c2cc(OC)c(OC)c(OC)c2)cc1O | 5000 nM | 23.5 nM | –
12 | COc1ccc(/C=C(/C#N)c2ccccc2)cc1N | 8000 nM | 36 nM | –
13 | COc1ccc(/C=C\c2cc(OC)c(OC)c(OC)c2)cc1O [COMBRETASTATIN A4] | – | 18 nM | IR (Colon 26 [11]): 31%
14 | COc1cc(/C=C\c2ccc(Cl)c(N)c2)cc(OC)c1OC | 3000 nM | 68.9 nM | –
15 | COc1ccc(/C=C(/CO)c2cc(OC)c(OC)c(OC)c2)cc1 | > 20000 nM | 363 nM | –
16 | COc1ccc(/C=C(\C#N)c2cc(OC)c(OC)c(OC)c2)cc1N | > 20000 nM | 12.6 nM | –
17 | COc1ccc(/C(C#N)=C\c2ccc(OC)c(N)c2)cc1 | 9000 nM | 1430 nM | –
18 | COc1ccc(/C=C(/C#N)c2cc(OC)c(OC)c(OC)c2)cc1NC(C)=O | 10000 nM | 18.3 nM | –
19 | COc1ccc(/C=C\c2cc(OC)c(OC)c(OC)c2)cc1N | – | 5.1 nM | –
20 | COc1cc(/C=C\c2ccc(C)c(N)c2)cc(OC)c1OC | 4000 nM | 43.5 nM | –

Now from value to compound, other results behind:

Row | IC50 (Tubulin) | Structure (SMILES) | IC50 (Colon 26 [1]) | other results
21 | 4000 nM | COc1ccc(/C=C(/C=O)c2cc(OC)c(OC)c(OC)c2)cc1 | 213 nM | –
22 | > 20000 nM | COc1cc(/C(C#N)=C/c2ccc(C)c(N)c2)cc(OC)c1OC | 722 nM | –
23 | 6000 nM | COc1cc(/C(C#N)=C\c2ccc(Cl)c(N)c2)cc(OC)c1OC | 58.1 nM | –
24 | > 20000 nM | COc1ccc(/C=C(/C#N)c2cc(OC)c(OC)c(OC)c2)cn1 | 2370 nM | –
25 | > 20000 nM | COc1ccc(/C=C(\C#N)c2cc(OC)c(OC)c(OC)c2)cc1 | 63.7 nM | –
26 | 10000 nM | COc1cc(/C(C#N)=C\c2ccc(C)c(N)c2)cc(OC)c1OC | 61.7 nM | –
27 | > 20000 nM | COc1ccc(CC(C#N)c2cc(OC)c(OC)c(OC)c2)cn1 (stereo unspecified) | > 3000 nM | –
28 | 5000 nM | COc1ccc(/C=C(/C#N)c2cc(OC)c(OC)c(OC)c2)cc1[N+](=O)[O-] | 135 nM | –
29 | > 20000 nM | COc1ccc(/C=C(/CN)c2cc(OC)c(OC)c(OC)c2)cc1 | > 3000 nM | –
30 | > 20000 nM | COc1ccc(/C=C(/C[N+](C)(C)C)c2cc(OC)c(OC)c(OC)c2)cc1.[I-] | > 3000 nM | –
31 | 3000 nM | COc1ccc(/C=C(/C(N)=O)c2cc(OC)c(OC)c(OC)c2)cc1N | 195 nM | –
32 | 7000 nM | COc1ccc(CC(C#N)c2cc(OC)c(OC)c(OC)c2)cc1N (stereo unspecified) | 22.5 nM | –
33 | 7000 nM | COc1ccc(/C=C(/C#N)c2ccc(OC)c(OC)c2)cc1N | 8.1 nM | –
